A short description of data set [1]: Half life in human liver microsomes at 1 uM. The format is ADME. In short, it runs like this:
(§1)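 Pooled liver microsomes (0.5 mg/ml) with compound at 1 μM in 0.1 M phosphate buffer pH 7.4. Reaction started with NADPH 1 mM. Sampled at 0, 5, 15 and 40 min in duplicate, quenched with acetonitrile containing warfarin, then LC-MS/MS.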
In general terms: Microsomes from liver hold many membrane-bound enzymes, among them those of drug oxidation.

Data set [2] has as its target T1, Lipoprotein lipase (Bos taurus) (UniProt P11151).
T1 sequence (whole entry): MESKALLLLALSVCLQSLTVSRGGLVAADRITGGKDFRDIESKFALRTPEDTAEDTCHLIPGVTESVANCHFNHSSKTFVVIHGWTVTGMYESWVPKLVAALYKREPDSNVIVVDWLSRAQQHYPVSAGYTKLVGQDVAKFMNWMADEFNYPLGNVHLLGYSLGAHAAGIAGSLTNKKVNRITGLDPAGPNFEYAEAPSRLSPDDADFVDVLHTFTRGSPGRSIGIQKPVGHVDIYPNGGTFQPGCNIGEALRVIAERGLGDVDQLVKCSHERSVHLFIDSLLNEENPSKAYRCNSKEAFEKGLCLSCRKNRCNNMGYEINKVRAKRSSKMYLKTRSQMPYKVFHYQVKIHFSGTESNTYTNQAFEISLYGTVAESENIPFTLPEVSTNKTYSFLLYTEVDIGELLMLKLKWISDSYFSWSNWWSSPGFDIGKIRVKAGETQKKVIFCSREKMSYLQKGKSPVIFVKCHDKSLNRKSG
The data set is described as follows: Induction of bovine LPL stabilization using intralipid as substrate at 6.25 uM preincubated for 10 mins with human recombinant ANGPTL4 followed by substrate addition measured after 45 mins relative to control. In short, it runs like this:
(§2)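 Compound in DMSO in buffer (50 mM potassium phosphate pH 7.4, 0.15 M NaCl, 0.01% Triton X-100), with human ANGPTL4 N-terminal fragment (aa 26-184, 75 nM final) and bovine LPL (15 nM final). Preincubated 10 min at 25 °C with shaking. Stopped after 45 min with 2.5% Triton X-100, and NEFA measured enzymatically. Activity normalised between DMSO+LPL+ANGPTL4 (0%) and DMSO+LPL (100%).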

Data set [3] is described as follows: Intrinsic clearance in human liver microsomes at 1 uM after 5 to 40 mins by LC-MS/MS analysis in presence of NADPH. The format is ADME. The following applies: read-out: CLH. In short, it runs like this:
as §1

Data set [4] addresses T2, Lipoprotein lipase (Bos taurus, UniProt P11151).
T2 sequence (P11151 whole entry): T1 sequence (whole entry)
The data set is described as follows: Induction of bovine LPL stabilization using intralipid as substrate preincubated for 10 mins with human recombinant ANGPTL4 followed by substrate addition measured after 45 mins relative to control. The gist of the method:
as §2

In data set [5] the target is T3, Peroxisome proliferator-activated receptor alpha (Homo sapiens, UniProt Q07869).
T3 sequence (Q07869 whole entry): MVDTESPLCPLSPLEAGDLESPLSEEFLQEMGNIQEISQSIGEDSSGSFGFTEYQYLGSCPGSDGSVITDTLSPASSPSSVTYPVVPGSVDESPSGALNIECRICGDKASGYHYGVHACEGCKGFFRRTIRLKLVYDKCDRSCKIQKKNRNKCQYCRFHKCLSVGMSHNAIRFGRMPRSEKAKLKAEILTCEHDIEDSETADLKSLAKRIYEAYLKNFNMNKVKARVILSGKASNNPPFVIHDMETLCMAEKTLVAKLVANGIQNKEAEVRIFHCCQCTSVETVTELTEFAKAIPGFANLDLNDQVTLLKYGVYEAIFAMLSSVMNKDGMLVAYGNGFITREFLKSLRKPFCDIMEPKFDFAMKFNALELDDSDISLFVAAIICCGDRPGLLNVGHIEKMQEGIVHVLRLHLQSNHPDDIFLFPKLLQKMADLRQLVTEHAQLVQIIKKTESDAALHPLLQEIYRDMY
The experiment in a line: Agonist activity at PPARalpha (unknown origin). The gist of the method: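 Single agonist-mode profiling at ten concentrations against FXR, PPARα, PPARγ and RXRα, run as an outside screening service.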

A short description of data set [6]: Stability of the compound in human plasma after 4 hrs at 37 degC by mass spectrometric analysis. The following applies: read-out: Stability. The format is ADME, cell-free. In short, it runs like this:
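Plasma test solution (pooled human plasma, typically 10 μM compound) held at 37 °C for 4 h, matching the dialysis time. A reference sample was frozen immediately. Proteins precipitated with methanol containing warfarin, then LC-MS/MS. Stability expressed on a relative basis.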

Data set [7] can be described thus: Apparent permeability across basolateral to apical side in human Caco2 cells at 10 uM after 15 to 60 mins. The format is ADME, cell-based. The following applies: Caco-2.
Data set [8] is described as follows: Fraction unbound in human plasma at 10 uM after 4 hrs by rapid equilibrium dialysis method. The format is ADME, cell-free. The gist of the method:
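Rapid equilibrium dialysis of pooled human plasma from two male and two female non-smoking donors. Compound typically 10 μM final, dialysed against isotonic phosphate buffer pH 7.4 at 37 °C for 4 h with rapid rotation. Proteins precipitated with methanol containing warfarin internal standard, then both compartments analysed by LC-MS/MS.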
(In general: In equilibrium dialysis free small molecules cross a membrane that holds back macromolecules.)

Data set [9] deals with Mus musculus. The data set is described as follows: Hypolipidemic activity in C57B16/J mouse assessed as reduction in plasma triglyceride level at 10 mg/kg, ip qd administered for 4 days followed by olive oil injection through oral gavage one hour post last dose measured at 180 mins. The data set is classed as functional, organism-based. The gist of the method:
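Female C57B16/J mice, 8-9 weeks, about 18 g, n = 8/group. Given 10 mg/kg i.p. once daily for 4 days, 0.5 ml in PBS pH 7.4 with 3% DMSO and 0.2% Triton X-100. Fasted 8 h before the last dose, then 0.2 ml oral olive oil gavage 1 h after it. Tail-vein EDTA plasma taken at baseline and every 60 min to 180 min. TG measured enzymatically, reported as mean ± SD.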

The target in data set [10] is T1, Lipoprotein lipase (Bos taurus). The experiment in a line: Induction of bovine LPL stabilization using intralipid as substrate at 25 uM preincubated for 10 mins with human recombinant ANGPTL4 followed by substrate addition measured after 45 mins relative to control. The gist of the method:
as §2

Data set [11] can be described thus: Efflux ratio of apparent permeability from basolateral to apical over apical to basolateral side in human Caco2 cells at 10 uM after 15 to 60 mins. The format is ADME, cell-based. The following applies: Caco-2. On the technique in general: Caco-2 monolayers are a common model of the intestinal barrier.
Data set [12] can be described thus: Half life in human hepatocytes at 1 uM. The data set is classed as ADME, cell-based, Hepatocyte. The gist of the method: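 Freshly isolated human hepatocytes (0.5 x 10⁶ cells/ml) in Williams medium E with compound at 1 μM. Reaction started by adding cells. Sampled at 0, 10, 30 and 60 min in duplicate, quenched with acetonitrile containing warfarin, then LC-MS/MS.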

SMILES strings stand for the structures. Active and inactive are the calls of the source.

As a reminder, the half-life is the time needed for the level to fall by half in the phase considered. Higher therefore signals slow loss. What is called EC50 is the concentration that produces a half-maximal response. In general, Papp B→A refers to how fast a substance crosses the layer from the basolateral side. By efflux ratio is commonly meant the permeability from basolateral to apical divided by that in the opposite direction, in the common usage. Regarding `Cc1ccc(NC(=O)c2cc(-n3cc4ccc(C(=O)O)cc4n3)ccc2N2CCCCC2)cc1`, the values for the half-life at 1 µM in [1] and in [12] were > 1.33 h and > 2 h, respectively. In addition, the Activity in [2] was found to be 16%; in data set [10], 97%. In addition, the microsomal CLint at 1 µM in [3] was < 17 µL/min/mg. Moreover, the EC50 in data set [4] was 6 µM; in [5], > 100 µM. Moreover, the remaining at 4 h in data set [6] turned out to be 96%. In data set [7], the apparent permeability from basolateral to apical (Papp B→A) at 10 µM stood at 31 ×10⁻⁶ cm/s. Besides, the Fu in data set [8] is reported as < 0.01%. Besides, the result in data set [9] was Active. Further, in data set [11], the efflux ratio at 10 µM stood at 1.4.
